For test [1], the system named is HCC1806. Description: Cytotoxicity against human HCC1806 cells assessed as inhibition of cell viability incubated for 48 hrs by MTT assay. It counts as functional, cell-based. As to conditions: HCC1806, 48 h. The method, boiled down: (§1)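 Log-phase cells seeded at 5 × 10^4 cells per mL in 96-well plates, cultured overnight at 37 °C, 5% CO2, then treated at 100, 50, 25, 12.5 and 6.25 μmol L−1, triplicate wells per concentration, for 48 h. MTT (20 μL of 5 mg ml−1) added for 4 h; after centrifugation the medium was removed and the formazan dissolved in DMSO. A570 was read and IC50 calculated. Cisplatin served as positive control.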

A further test concerns HeLa. Description: Cytotoxicity against human HeLa cells assessed as inhibition of cell viability incubated for 48 hrs by MTT assay. It counts as functional, cell-based. The method, boiled down:
as §1

The subject of a further test is A549. Put plainly: Cytotoxicity against human A549 cells assessed as inhibition of cell viability incubated for 48 hrs by MTT assay. It counts as functional, cell-based. As to conditions: A549, 48 h. The method, boiled down: as §1
Test [2] deals with HCC1806. Description: Induction of apoptosis in human HCC1806 cells assessed as proportion of viable cells at 3 uM incubated for 24 hrs by AnnexinV-FITC/PI staining based flow cytometry (reference value: 86.0 %). It counts as functional.
For test [3], the system named is HCC1806. Put plainly: Induction of apoptosis in human HCC1806 cells assessed as proportion of early apoptotic cells at 3 uM incubated for 24 hrs by AnnexinV-FITC/PI staining based flow cytometry (reference value: 5.32 %). It counts as functional.
The subject of test [4] is HCC1806. Put plainly: Induction of apoptosis in human HCC1806 cells assessed as proportion of late apoptotic cells at 3 uM incubated for 24 hrs by AnnexinV-FITC/PI staining based flow cytometry (reference value: 5.29 %). It counts as functional.
For test [5], the system named is HCC1806. Put plainly: Induction of apoptosis in human HCC1806 cells assessed as proportion of necrotic cells at 3 uM incubated for 24 hrs by AnnexinV-FITC/PI staining based flow cytometry (reference value: 3.40 %). It counts as functional.
The test system of test [6] is HCC1806. Put plainly: Induction of apoptosis in human HCC1806 cells assessed as proportion of viable cells at 6 uM incubated for 24 hrs by AnnexinV-FITC/PI staining based flow cytometry (reference value: 86.0 %). It counts as functional.
Test [7] deals with HCC1806. Put plainly: Induction of apoptosis in human HCC1806 cells assessed as proportion of early apoptotic cells at 6 uM incubated for 24 hrs by AnnexinV-FITC/PI staining based flow cytometry (reference value: 5.32 %). It counts as functional.
For test [8], the system named is HCC1806. Put plainly: Induction of apoptosis in human HCC1806 cells assessed as proportion of late apoptotic cells at 6 uM incubated for 24 hrs by AnnexinV-FITC/PI staining based flow cytometry (reference value: 5.29 %). It counts as functional.
Test [9] has as its system HCC1806. Put plainly: Induction of apoptosis in human HCC1806 cells assessed as proportion of necrotic cells at 6 uM incubated for 24 hrs by AnnexinV-FITC/PI staining based flow cytometry (reference value: 3.40 %). It counts as functional.
In test [10] the target is Vascular endothelial growth factor receptor 2 (Homo sapiens) (UniProt P35968). Description: Inhibition of VEGFR-2 (unknown origin) at 100 uM incubated for 90 mins by Kinase-Glo MAX reagent based luminescence analysis relative to control. Put shortly: (§2)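 A VEGFR-2 (KDR) kinase kit was used. Compound was made in DMSO and diluted in 1× kinase buffer 1, with matched DMSO in all wells. Master mix and compound were combined, and the reaction was started with diluted VEGFR-2 kinase, then incubated at 30 °C for 45 min. Kinase-Glo MAX reagent was added for 15 min at room temperature before luminescence was read. Blank and positive-control wells were included.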

Test [11] has the same target. Description: Inhibition of VEGFR-2 (unknown origin) at 50 uM incubated for 90 mins by Kinase-Glo MAX reagent based luminescence analysis relative to control.
For test [12] the target is unchanged. Put plainly: Inhibition of VEGFR-2 (unknown origin) at 25 uM incubated for 90 mins by Kinase-Glo MAX reagent based luminescence analysis relative to control. The method, boiled down:
as §2

Sequence of Vascular endothelial growth factor receptor 2 (Homo sapiens) (P35968 whole entry): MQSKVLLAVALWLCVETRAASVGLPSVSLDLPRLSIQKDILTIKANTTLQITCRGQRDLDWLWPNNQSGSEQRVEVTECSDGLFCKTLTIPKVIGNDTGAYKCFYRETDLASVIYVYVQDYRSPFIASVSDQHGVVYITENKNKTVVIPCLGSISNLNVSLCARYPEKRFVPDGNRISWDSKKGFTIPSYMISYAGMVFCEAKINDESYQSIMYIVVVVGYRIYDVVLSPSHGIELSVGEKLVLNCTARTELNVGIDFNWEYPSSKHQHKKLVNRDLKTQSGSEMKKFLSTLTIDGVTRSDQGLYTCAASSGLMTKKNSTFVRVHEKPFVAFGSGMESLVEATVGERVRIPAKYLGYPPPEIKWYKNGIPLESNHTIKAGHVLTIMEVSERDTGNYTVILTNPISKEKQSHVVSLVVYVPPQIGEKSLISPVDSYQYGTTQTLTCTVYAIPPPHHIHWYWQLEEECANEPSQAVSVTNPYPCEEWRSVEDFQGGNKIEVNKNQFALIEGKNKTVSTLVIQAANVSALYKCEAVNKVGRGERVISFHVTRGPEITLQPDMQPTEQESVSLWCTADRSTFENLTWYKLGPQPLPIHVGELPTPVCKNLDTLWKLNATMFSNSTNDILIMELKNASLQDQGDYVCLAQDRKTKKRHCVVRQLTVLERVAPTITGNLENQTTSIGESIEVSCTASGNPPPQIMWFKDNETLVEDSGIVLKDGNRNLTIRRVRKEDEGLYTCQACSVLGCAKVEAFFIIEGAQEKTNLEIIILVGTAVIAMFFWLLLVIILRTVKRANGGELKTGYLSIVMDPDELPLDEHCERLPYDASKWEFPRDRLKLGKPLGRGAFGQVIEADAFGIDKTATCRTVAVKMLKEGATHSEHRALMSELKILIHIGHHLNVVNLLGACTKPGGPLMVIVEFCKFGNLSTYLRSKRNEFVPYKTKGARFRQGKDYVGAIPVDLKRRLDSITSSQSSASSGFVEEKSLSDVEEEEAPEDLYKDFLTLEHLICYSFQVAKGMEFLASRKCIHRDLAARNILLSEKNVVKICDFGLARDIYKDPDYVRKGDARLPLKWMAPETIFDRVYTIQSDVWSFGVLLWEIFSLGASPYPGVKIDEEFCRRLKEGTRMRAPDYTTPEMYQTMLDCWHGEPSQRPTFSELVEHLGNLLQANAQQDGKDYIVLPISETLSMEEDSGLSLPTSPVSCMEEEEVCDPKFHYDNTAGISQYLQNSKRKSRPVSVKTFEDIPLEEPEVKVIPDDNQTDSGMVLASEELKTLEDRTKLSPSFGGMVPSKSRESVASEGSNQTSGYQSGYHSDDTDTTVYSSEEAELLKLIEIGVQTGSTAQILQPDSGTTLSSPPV

`COc1cc2ncnc(Nc3ccc4oc(C(=O)/C=C/c5ccccn5)cc4c3)c2cc1OC`: the half-maximal inhibitory concentration (IC50) in the test with HCC1806 [1], with HeLa and with A549 was over 25 µM in each case.
As to `COc1cc2ncnc(Nc3ccc4oc(C(=O)/C=C/c5ccc(F)c(F)c5)cc4c3)c2cc1OC`, the concentration for half-maximal inhibition (IC50) was 16.6 µM with HCC1806 [1], over 25 µM with HeLa and over 25 µM with A549.
Regarding `COc1cc2ncnc(Nc3ccc4oc(C(=O)/C=C/c5ccc(N6CCOCC6)cc5)cc4c3)c2cc1OC`, the IC50 in the test on HCC1806 [1], with HeLa and in the test on A549 was over 25 µM in each case.
On to `COc1cc2ncnc(Nc3ccc4oc(C(=O)/C=C/c5cccs5)cc4c3)c2cc1OC`, for which the concentration for half-maximal inhibition (IC50) in the test on HCC1806 [1], in the test with HeLa and in the test on A549 was over 25 µM each time.
Turning to `COc1cc2ncnc(Nc3ccc4oc(C(=O)/C=C/c5ccc(N6CCN(C)CC6)cc5)cc4c3)c2cc1OC`, the IC50 with HCC1806 [1], in the test on HeLa and in the test on A549 was over 25 µM in each case.
Consider `COc1cc2ncnc(Nc3ccc4oc(C(=O)/C=C/c5c[nH]c6ccccc56)cc4c3)c2cc1OC`, for which the IC50 with HCC1806 [1] was 9.52 µM; in the test with HeLa, 4.95 µM; in the test with A549, over 25 µM.
On the same counts, the results for `COc1cc2ncnc(Nc3ccc4oc(C(=O)/C=C/c5ccc(Br)cc5)cc4c3)c2cc1OC` are 18.4 µM, 24.8 µM and over 25 µM.
Turning to `COc1cc2ncnc(Nc3ccc4oc(C(=O)/C=C/c5ccc(O)cc5)cc4c3)c2cc1OC`, the values for the concentration for half-maximal inhibition (IC50) in the test with HCC1806 [1], with HeLa and in the test with A549 were 6.6 µM, 6.19 µM and 6.27 µM, respectively.
Regarding `COc1cc2ncnc(Nc3ccc4oc(C(=O)/C=C/c5ccc(C)o5)cc4c3)c2cc1OC`, the concentration for half-maximal inhibition (IC50) in the test with HCC1806 [1], in the test on HeLa and with A549 was over 25 µM throughout.
With `COc1cc2ncnc(Nc3ccc4oc(C(=O)/C=C/c5ccc(-n6cccn6)cc5)cc4c3)c2cc1OC`, the IC50 with HCC1806 [1], in the test on HeLa and in the test with A549 was over 25 µM throughout.
Consider `COc1cc2ncnc(Nc3ccc4oc(C(=O)/C=C/c5c[nH]c6ccc(Br)cc56)cc4c3)c2cc1OC`, for which the IC50 with HCC1806 [1], in the test on HeLa and in the test with A549 was over 25 µM each time.
On to `COc1cc2ncnc(Nc3ccc4oc(C(=O)/C=C/c5ccncc5)cc4c3)c2cc1OC`, for which the IC50 with HCC1806 [1] is 6.4 µM; in the test with HeLa it was 6.36 µM; in the test on A549 it was over 25 µM.
With `COc1cc(/C=C/C(=O)c2cc3cc(Nc4ncnc5cc(OC)c(OC)cc45)ccc3o2)cc(OC)c1`, the half-inhibitory concentration (IC50) is 5.93 µM in the test with HCC1806 [1], 5.61 µM with HeLa and over 25 µM with A549. Besides, the Activity turned out to be 77.6% in the test with HCC1806 [2]; 6.91% in the test on HCC1806 [3]; 9.05% in the test on HCC1806 [4]; 6.44% in the test with HCC1806 [5]; 47.7% in the test on HCC1806 [6]; 12.8% in the test on HCC1806 [7]. For the same compound, the Activity with HCC1806 [8] is 29.4%; in the test on HCC1806 [9], 10%. The values for the inhibition in test [10], in test [11] and in [12] were 38%, 16% and 10%, respectively.
With `COc1cc2ncnc(Nc3ccc4oc(C(=O)/C=C/c5ccccc5)cc4c3)c2cc1OC`, the figures for the IC50 in the test with HCC1806 [1], in the test with HeLa and in the test with A549 were 7.03 µM, 3.18 µM and 21.6 µM, respectively.
Consider `COc1cc2ncnc(Nc3ccc4oc(C(=O)/C=C/c5ccc(Cl)cc5)cc4c3)c2cc1OC`, for which the half-maximal inhibitory concentration (IC50) with HCC1806 [1], in the test on HeLa and in the test on A549 was over 25 µM in each case.
On to `COc1cc2ncnc(Nc3ccc4oc(C(=O)/C=C/c5cc6ccccc6o5)cc4c3)c2cc1OC`, for which the IC50 in the test with HCC1806 [1] was 17.1 µM; in the test on HeLa, over 25 µM; in the test on A549, over 25 µM.
Take `COc1ccc(/C=C/C(=O)c2cc3cc(Nc4ncnc5cc(OC)c(OC)cc45)ccc3o2)cc1OC`: the IC50 in the test on HCC1806 [1], with HeLa and with A549 was over 25 µM throughout.
Consider `COc1cc2ncnc(Nc3ccc4oc(C(=O)/C=C/c5ccc(N(C)C)cc5)cc4c3)c2cc1OC`, for which the IC50 in the test on HCC1806 [1], in the test with HeLa and in the test on A549 was over 25 µM throughout.

Source of the values: ChEMBL document CHEMBL6114937, “Synthesis and anti-tumor activity of new benzofuran-based chalcone derivatives as potent VEGFR-2 inhibitors” (RSC Med Chem, 2025).
